Screens deposited in PubChem BioAssay by Johns Hopkins Ion Channel Center.
Kir21 block: inhibitors of mouse Kir2.1 inward-rectifier potassium channel | P35561 | HEK293-Kir2.1, FluxOR thallium flux fluorescence; stronger effect = lower value | B-score at 10 µM | 310,000 tested, 0.85% active | AID 1672;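 active = fluorescence ratio B-score at or below minus 3 SD of library scores, with starting-brightness B-score within 2 SD, cut at about -4.2 in these data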;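 note: channel flux triggered by added potassium and thallium sulfate stimulus; B-score of peak minus minimum fluorescence over baseline after thallium stimulus; more negative B-score means stronger Kir2.1 block with less thallium influx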
KCNK3 inh: human KCNK3 channel inhibition, primary screen. O14649. CHO-KCNK3 thallium flux, FluxOR fluorescence; stronger effect = lower value. B-score at 10 µM. 340,000 tested, 0.84% active. AID 602410;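 active = B-score under library mean minus 4 SD, starting fluorescence ratio at most library mean plus 5 SD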;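 note: more negative B-score means stronger inhibition of thallium flux through KCNK3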
KCNQ1 inh: inhibitors of human KCNQ1 potassium channel. P51787. CHO-K1 KCNQ1, FluxOR thallium flux fluorescence; stronger effect = higher value. B-score at 10 µM. 310,000 tested, 1.3% active. AID 2642;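 active = compounds whose thallium flux B-score, printed positive for inhibition, exceeds three library SD while starting fluorescence stays within three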;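 note: channel opened by potassium depolarization with thallium stimulus after 20 min compound exposure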
Target sequence (P51787 whole entry, looked up): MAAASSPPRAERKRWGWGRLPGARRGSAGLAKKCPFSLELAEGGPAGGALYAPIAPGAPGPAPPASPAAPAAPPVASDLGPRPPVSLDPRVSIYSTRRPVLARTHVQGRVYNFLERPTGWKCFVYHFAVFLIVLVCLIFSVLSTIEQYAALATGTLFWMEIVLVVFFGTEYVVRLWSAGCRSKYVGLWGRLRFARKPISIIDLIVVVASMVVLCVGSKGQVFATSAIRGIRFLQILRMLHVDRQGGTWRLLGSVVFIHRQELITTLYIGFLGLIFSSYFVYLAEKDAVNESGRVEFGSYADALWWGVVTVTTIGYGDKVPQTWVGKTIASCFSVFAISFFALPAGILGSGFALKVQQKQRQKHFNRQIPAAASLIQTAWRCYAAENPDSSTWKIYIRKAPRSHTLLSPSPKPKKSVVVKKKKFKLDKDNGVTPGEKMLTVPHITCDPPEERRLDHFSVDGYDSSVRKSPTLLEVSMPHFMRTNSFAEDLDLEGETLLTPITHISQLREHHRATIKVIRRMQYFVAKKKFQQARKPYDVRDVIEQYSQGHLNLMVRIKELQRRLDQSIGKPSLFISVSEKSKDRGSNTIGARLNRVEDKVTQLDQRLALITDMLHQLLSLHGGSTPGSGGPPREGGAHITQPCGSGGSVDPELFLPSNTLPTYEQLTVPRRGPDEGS
KCNK9 inh: blocks the human KCNK9 two-pore domain potassium channel. Q9NPC2. HEK293 KCNK9, FluxOR thallium flux fluorescence; stronger effect = lower value. B-score at 10 µM. 310,000 tested, 1.2% active;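 active = ratio B-score over 3 SD below the library mean, with starting fluorescence within 5 SD of its mean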;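 note: negative B-score means less thallium flux so channel inhibition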
hERG protect: shields human hERG channel from block by proarrhythmic agents; CHO-hERG, FluxOR thallium flux, dofetilide IC70 present; activation (rescue from dofetilide block), less the hit threshold, % at 10 µM; 310,000 tested, 0.51% active; AID 1511;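 active = activation above the mean of controls blocked by dofetilide plus 5 SD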;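 note: thallium influx through hERG after potassium depolarization seen as dye fluorescence rise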
KCNQ1 pot: potentiators or activators of human KCNQ1 potassium channel; P51787; CHO-K1 KCNQ1, thallium flux FluxOR fluorescence; stronger effect = higher value; B-score at 10 µM; 310,000 tested, 0.35% active;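 active = fluorescence ratio B-score, a plate-corrected score, at least three library SD, with initial intensity B-score within 5 SD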
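Schedule – 37 °C overnight plating, 90-min dark dye load, 20-min compound pretreatment · System – stable KCNQ1 CHO-K1 line · Probe or stimulus – thallium- and potassium-containing depolarizing buffer · Measured by – kinetic FluxOR fluorescence, 10 s baseline plus 110 s post-stimulus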
KCNK3 inh conf: confirmation of human KCNK3 two-pore domain potassium channel inhibitors | shares compounds with KCNK3 inh | ratio percent of control, % at 10 µM | 2,400 tested, 99% active | CHO-KCNK3 thallium flux, FluxOR fluorescence; 0% buffer, 100% carvedilol maximal block;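 active = ratio percent of control, averaged over triplicates, above buffer control mean plus 5 SD, cut at about 64% in these data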;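 note: ratio is the fluorescence rise from min to max over baseline after thallium stimulus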
KCNK3 uninduced: KCNK3 inhibitor counter-screen hit in non-induced cells. AID 651747. thallium flux ratio (lower = more inhibition) at 10 µM. shares compounds with KCNK3 inh. 2,400 tested, 40% active. non-induced KCNK3 parental cells, FluxOR thallium flux; stronger effect = lower value;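 active = thallium flux ratio, averaged over three wells, more than 5 SD below the buffer control mean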;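 note: host cells are CHO cells without KCNK3 induction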
Of the large screens only hits and unclear results are named; the others gave an inactive call (follow-up assays come after a bar, where shown). This is a sample that favours compounds with a hit; in the whole collection about 3.7% have one here.

Cc1ccc(CN(C)c2nc(-c3cccnc3)nc3ccccc23)o1	none
CCOC(=O)c1c(NC(=O)CSc2nnc(-c3ccccc3)n2CC)sc(C(C)=O)c1C	none
CCN(CC)S(=O)(=O)c1ccc2c(c1)oc(=O)n2CC(=O)NC1CCCCC1	none
O=C(OCn1ncc(Cl)c(Cl)c1=O)c1ccc(C(F)(F)F)cc1	none
O=C(CC(c1ccccc1)c1ccccc1)Nc1ccc(O)cc1	KCNK3 inh -9.7 | KCNK3 inh conf 88 | KCNK3 uninduced inactive
COCn1c(COc2ccc3ccccc3c2)nc2ccccc21	KCNK3 inh -8.8 | KCNK3 inh conf 95 | KCNK3 uninduced inactive
O=C(Cc1cccs1)Nc1cccc(-c2nc3ccccc3o2)c1	KCNK3 inh -8.8 | KCNK3 inh conf 133 | KCNK3 uninduced 0.14
CCOC(=O)c1c(C)[nH]c(C)c1C(=O)COC(=O)[C@@H](NC(=O)c1ccccc1OCC)C(C)C	KCNK3 inh -9.1 | KCNK3 inh conf 104 | KCNK3 uninduced inactive
Cc1cc(NC(=O)c2cc3cccc([N+](=O)[O-])c3[nH]2)ccc1F	KCNK3 inh -13, KCNQ1 inh 11 | KCNK3 inh conf 126 | KCNK3 uninduced 0.14
C/C(=C\C(=O)c1ccc(Cl)cc1)NCc1ccc2c(c1)OCO2	KCNK3 inh -9.8 | KCNK3 inh conf 84 | KCNK3 uninduced 0.16
COc1cc(CCC(=O)OCC(=O)NCCc2ccc(S(N)(=O)=O)cc2)cc(OC)c1OC	none (no result: Kir21 block, KCNQ1 inh, KCNK9 inh, hERG protect, KCNQ1 pot)
CN1CCc2c(sc3c2C(=O)NC(c2ccccc2)N3)C1 (stereo unspecified)	none
Oc1cnc2ccccc2c1CN1CCOCC1	KCNK3 inh -8.95 | KCNK3 inh conf 81.7 | KCNK3 uninduced inactive
Cc1ccc(NC(=O)Nc2ccc3c(c2)C(=O)OC3)cc1Cl	none
CCCn1c(=O)c(C(=O)Nc2ccccc2C(=O)OC)c(O)c2ccccc21	KCNK3 inh -9.62 | KCNK3 inh conf 97.7 | KCNK3 uninduced inactive
COc1cc(Cl)c(C)cc1NC(=O)CSc1ccc(C)cc1	none
Brc1cccc(CNCc2cccs2)c1	none
CCOc1ccccc1C(=O)OCC(=O)NCC1CCCCC1	none
O=C(NCCSc1c[nH]c2ccccc12)c1c(F)cccc1F	KCNK3 inh -10.3 | KCNK3 inh conf 101.3 | KCNK3 uninduced inactive
Nc1nc(OCC2CCCCC2)c2[nH]cnc2n1	none
CSc1ccc(CNC(=O)Cn2nc(C)c3c(C)n(-c4ccc(C)cc4)nc3c2=O)cc1	none
C[C@H](NC(=O)[C@H](Cc1ccccc1)n1c(=O)[nH]c2ccccc2c1=O)C(=O)N1CCC(C(=O)O)CC1	none
Cc1ccc(C(=O)c2cnc3ccccc3c2-c2ccccc2)cc1	KCNK3 inh -9.78 | KCNK3 inh conf 117.7 | KCNK3 uninduced 0.127
N#Cc1cnc(NCc2ccc(Cl)cc2Cl)nc1	KCNK3 inh -11.7 | KCNK3 inh conf 107.7 | KCNK3 uninduced inactive
COC(=O)CSc1nnc2n(C3CCCCC3)c(=O)c3c4c(sc3n12)CCCC4	KCNK3 inh -9.5 | KCNK3 inh conf 96 | KCNK3 uninduced 0.15
O=C(Nc1ccc2nc(-c3cccs3)[nH]c2c1)c1ccco1	KCNK3 inh -10.2 | KCNK3 inh conf 81.3 | KCNK3 uninduced inactive
COc1cc(Cl)c(C)cc1NC(=O)CN(C)Cc1cccc(OC)c1OC	KCNK3 inh -13 | KCNK3 inh conf 99 | KCNK3 uninduced inactive
Oc1c(C=C2N=c3ccccc3=N2)sc(=S)n1-c1ccccc1	none
Cc1ccc(/C=C/c2nnc(-c3cccs3)o2)cc1	KCNK3 inh -8.81 | KCNK3 inh conf 84.0 | KCNK3 uninduced inactive
